Results from different studies.
Lines come from different studies, so protocols differ.
Target: High affinity nerve growth factor receptor (NTRK1, Homo sapiens, UniProt P04629)

O=c1[nH]c2ccccc2n1C1CCN(Cc2ccc(-c3[nH]c4cc5ncnc5cc4nc3-c3ccccc3)cc2)CC1
remaining signal (cell-free assay; 0.5 µM): 99.4%

COc1cc(Nc2ncc(F)c(Nc3ccc4c(n3)NC(=O)C(C)(C)O4)n2)cc(OC)c1OC
inhibition (binding; 10 µM): 100%

C#Cc1n[nH]c2c(-c3cn([C@@H](C)c4ccccn4)c(=O)[nH]c3=O)cc(F)cc12
inhibition (enzyme activity; inhibitor; 0.1 µM): 11.2%

Cn1cc(-c2cccc(N3CCc4c(sc5c4CC(C)(C)C5)C3=O)c2CO)cc(Nc2ccncn2)c1=O
inhibition (enzyme activity; inhibitor; 1 µM): 11%

Nc1ncc(-c2nc(N3CCOCC3)nc(N3CCOCC3)n2)c(C(F)F)n1
remaining binding (cell-free assay; competition with immobilised ligand; 10 µM): 78%

COc1ncccc1-c1cnn2ccc(N3CCN(C(=O)OC(C)C)CC3)nc12
remaining binding (binding; competition with immobilised ligand; 1 µM): 61%

Cn1cc(-c2cc(F)cc(N3CCn4c(cc5c4CCCC5)C3=O)c2CO)cc(Nc2ccc(N3CCN(C4COC4)CC3)cn2)c1=O
inhibition (enzyme activity; inhibitor; 0.1 µM): 15%

C#Cc1n[nH]c2c(-c3cn([C@@H](C)c4ccccc4)c(=O)[nH]c3=O)cc(F)cc12
inhibition (enzyme activity; inhibitor; 0.1 µM): 5%

Cc1nn(C)cc1-c1nc2c(N3CCN(Cc4ccc(Cl)cc4)CC3)c(Cl)cnc2[nH]1
remaining binding (binding; competition with immobilised ligand; 1 µM): 80%

CC(C)(C)c1cc(C=C(C#N)C#N)cc(Br)c1O
remaining activity (enzyme activity; inhibitor; 0.5 µM): 100%

Cn1cncc1[C@](O)(COc1ccc(C#N)cc1-c1ccc(OC(F)(F)F)cc1)c1ccc(C#N)cc1
remaining binding (cell-free assay; competition with immobilised ligand; 1 µM): 91%
